M5 PAM = positive allosteric modulators of human muscarinic M5 receptor; P08912; CHO-K1 hM5, Fluo-8 calcium, ACh EC20 PAM; 0% = ACh EC20, 100% = ACh EC100; activation, % at 3 µM; 0.3% of 360,000 active;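 active = activation above the run cutoff, the mean activation of all test compounds plus 3 SD, cut at about 18% in these data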
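Assay system – human M5 receptor in CHO-K1 cells · Read-out – % activation, ACh-normalized · Technique – Fluo-8 calcium fluorescence · Dosing – single-point, 3 µM nominal · Incubation – Fluo-8 loading 80 min at 37 °C plus 30 min room temperature · Repeats – singlicate, one well per test compound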
M5 antag = blocks acetylcholine activation of human M5 receptor; AID 624040; 0.59% of 360,000 active; P08912; CHO-hM5 cells, Fluo-8 calcium fluorescence, ACh EC80; inhibition, % at 3 µM;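 active = inhibition above a per-plate cutoff, the mean of that plate's test compounds plus 3 SD, cut at about 27% in these data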
M4 PAM = CHRM4 positive allosteric modulation | P08173 | CHO-K1 hM4/Gqi5, Fluo-8 calcium fluorescence, ACh EC20; 0% = ACh EC20, 100% = maximal ACh | activation, % at 3 µM | 0.4% of 360,000 active | AID 624126;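 active = activation above its plate's cutoff, the mean activation of sample wells plus 3 SD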
Target sequence (P08173 whole entry, looked up): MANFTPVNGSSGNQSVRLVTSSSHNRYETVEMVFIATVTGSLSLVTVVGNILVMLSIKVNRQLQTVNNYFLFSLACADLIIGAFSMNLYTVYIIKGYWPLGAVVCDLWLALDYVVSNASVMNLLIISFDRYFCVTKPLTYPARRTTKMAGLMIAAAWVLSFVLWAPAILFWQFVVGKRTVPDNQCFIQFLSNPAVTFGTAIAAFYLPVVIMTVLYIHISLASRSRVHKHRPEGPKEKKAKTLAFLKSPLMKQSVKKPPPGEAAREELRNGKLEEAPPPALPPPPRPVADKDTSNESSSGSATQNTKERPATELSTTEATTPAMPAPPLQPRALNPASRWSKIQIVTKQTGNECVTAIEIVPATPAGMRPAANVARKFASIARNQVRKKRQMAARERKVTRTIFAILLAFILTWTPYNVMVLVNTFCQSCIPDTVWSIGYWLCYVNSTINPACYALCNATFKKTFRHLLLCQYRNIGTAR
CHRM4 antagonist = blocks acetylcholine activation of human M4 receptor | 0.73% of 360,000 active | CHO-hM4 cells, ACh EC80, Fluo-8 calcium fluorescence | AID 624125 | inhibition, % at 3 µM | P08173;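 active = inhibition above its plate's cutoff, the mean inhibition of sample wells plus 3 SD, cut at about 27% in these data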
CHRM5 agonist = agonists of human muscarinic M5 receptor (CHRM5). CHO-K1 hM5 cells, Fluo-8 calcium fluorescence; 0% DMSO wells, 100% maximal acetylcholine response. AID 624037. P08912. activation, % at 3 µM. 0.19% of 360,000 active;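 active = activation above the run's mean over test compounds plus 3 SD, cut at about 23% in these data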;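 note: signal is peak over basal fluorescence ratio across the kinetic read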
M4 ag = agonists of human muscarinic M4 receptor (CHRM4); P08173; CHO-K1 hM4/Gqi5, Fluo-8 calcium fluorescence; vehicle 0%, full acetylcholine response 100%; activation, % at 3 µM; 0.14% of 360,000 active; AID 624127;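 active = activation above the run mean over all test wells plus 3 SD, cut at about 32% in these data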;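 note: peak over basal fluorescence ratio per well then scaled between controls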
Large screens that a line does not name were inactive. A selection: hits, their analogues and other compounds. The true share with any hit is near 1.8%.

O=C(NCCCNC(=O)c1cnccn1)c1ccc(Cl)cc1	none
CCC(C)c1ccc(NC(=O)Nc2cnccn2)cc1 (centres undefined)	none
Cc1ccc(N2CCN(S(=O)(=O)c3ccc(Cl)s3)CC2C)cc1 (centres undefined)	none
COc1ccccc1C(=O)CSc1ccccn1	M5 antag 27.2
CC(C)(c1ccc(O)c([N+](=O)[O-])c1)c1ccc(O)c([N+](=O)[O-])c1	none
O=C(CSc1nc2ccccc2o1)N1c2ccccc2Sc2ccc(C(F)(F)F)cc21	none
O=C1OCCOC2CCCc3oc(C4=CCCCC4)c1c32 (centres undefined)	none
O=c1cc(O)c2c(=O)[nH]c(=O)n(-c3ccccc3)c2[nH]1	M4 PAM 15.9
Cn1nc(Cc2cccc3ccccc23)c(C#N)c1N	none
COc1cc(-c2n[nH]c(=S)n2/N=C/c2cccn2C)cc(OC)c1OC	CHRM5 agonist 50.2, M4 ag 51.4
CN(Cc1ccccc1)S(=O)(=O)c1ccc(Cl)c(C(=O)N2CCOCC2)c1	none
O=C(Nc1ccc(F)cc1F)c1cc(Cl)sc1Cl	none
CC(C)CC(NC(=O)c1ccc(Cl)cc1Cl)C(=O)O (centres undefined)	M5 PAM 19
O=C(Nc1ccc(Cl)cn1)c1cccc2ccccc12	none
COc1cc(C=NN2CCCCC2)cc(OC)c1OC	CHRM5 agonist 26.5
CCCCNC(=O)c1[nH]c(=O)cnc1-c1ccccc1	none
CC(C)c1[nH]nc2c1C1(CCN(Cc3ccccc3)CC1)C(C#N)=C(N)O2	CHRM4 antagonist 32.2
CC(Oc1ccc(Br)cc1)C(=O)Nc1ccc(S(=O)(=O)NC2=NCCCCC2)cc1 (centres undefined)	CHRM5 agonist 29, M4 ag 39
COc1ccc(CC(=O)OCN2C(=O)c3ccccc3C2=O)cc1	none
O=C(c1cccs1)N1CCc2ccccc2C1	none
O=S(=O)(c1ccc(Cl)c(Cl)c1)c1snnc1-c1ccccc1	CHRM4 antagonist 40
CCNC(=O)C1(C)CCCN(Cc2ccc3ccccc3c2Br)C1 (centres undefined)	CHRM4 antagonist 34.9
COc1cc(OC)cc(C(=O)N2CCC(n3c(C)nc4cc(F)ccc43)CC2)c1	M5 PAM 33.6
O=C(CC1CCCC1)NNC(=O)c1ccc(Br)cc1	none
CCOc1cccc(N2C(=O)CC(NCc3ccc(S(N)(=O)=O)cc3)C2=O)c1 (centres undefined)	none
CCCCNc1c(-c2ccc(-c3ccc(C(C)=O)cc3)c(OC)c2)nc2cc(C)ccn12	none
O=C(c1[nH]c(C(F)(F)F)nc1-c1ccccc1)N1CCN(c2ncc(C(F)(F)F)cc2Cl)CC1	M4 ag 37
COc1ccc(-n2c3c(cc(C(=O)N4CCCCC4)c2=O)C(=O)CC(C)(C)C3)cc1	CHRM4 antagonist 26.9
COc1ccc(CNC(=O)c2cccc3c(-c4cccnc4)coc23)cc1OC	M5 antag 35
O=C(NC1CCCC1)c1nc(-c2ccco2)oc1-c1ccccc1	none
COc1ccc(NS(=O)(=O)c2ccc(C)c(NC(=O)CN3C(=O)NC4(CCCC4)C3=O)c2)cc1	none
Cc1cc(C)n(-c2ccc(C(=O)Nc3cccc(S(=O)(=O)N(C)C)c3)cc2)n1	none
O=C(COC(=O)CCC1CCCC1)Nc1ccccc1OC(F)F	M4 PAM 22.1
Cc1ccc(C(=O)Nc2ncc([N+](=O)[O-])s2)cc1	M5 antag 32
Cc1noc(-c2ccccc2)c1NC(=O)Nc1ccc(Cl)cc1	CHRM4 antagonist 37
COCCCN1CN(S(=O)(=O)c2ccc(C)cc2C)c2nc3ccccc3nc21	M5 PAM 20.5
Cc1cc2n(n1)C(c1ccc(O)cc1)Nc1ccccc1-2 (centres undefined)	M4 PAM 30
Clc1ccc(-n2c(SC/C=C/c3ccccc3)nnc2-c2cccnc2)cc1	none
Cc1cc2nc(-c3ccco3)c(Cc3ccccc3C(F)(F)F)n2c(C)c1Br	none
C=CCNc1sc(C(=O)c2ccccc2)c(N)c1-c1nc2ccccc2s1	M5 PAM 19.7, M4 PAM 28.8
CN(C)CCC#CC(O)(c1ccccc1)c1ccccc1	M5 antag 38, CHRM4 antagonist 32
COc1ccc(-c2c[n+](CC(=O)c3cccs3)c3n2CCC3)cc1	none
CCN1CCN(C(CNS(=O)(=O)c2ccc(Cl)cc2)c2ccccc2)CC1 (centres undefined)	M5 antag 28
COc1cc(/C=C2/SC(=S)NC2=O)ccc1OS(=O)(=O)c1ccc(C)cc1	M5 antag 36
CC(CN1CCOCC1)OC(=O)C(C)(c1ccccc1)c1ccccc1 (centres undefined)	none
Cc1cccc(CCN2C(Nc3ccccc3)=NC[C@@H]2CC(C)C)c1	CHRM4 antagonist 59, CHRM5 agonist 58, M4 ag 137
CC(=O)NC1(NC(C)=O)CCN(C)C(c2ccccc2)C1C (centres undefined)	CHRM5 agonist 26
CN1CCN(C(=S)NC(=O)c2ccc(Cl)cc2)CC1	M4 PAM 23
c1ccc(CNc2ncnc3sccc23)cc1	M5 antag 39.8
CS(=O)(=O)NCCNc1ccc(Cl)cc1[N+](=O)[O-]	none
c1ccc(-c2noc(C3CCC3)n2)nc1	M5 PAM 18
CCOC(=O)CSc1nc(C)c2ccccc2n1	none
O=C(CCCc1ccccc1)NCCCN1CCOCC1	none
CC1(C(=O)NCc2cccs2)Cc2c(-c3ccccc3)ccnc2O1 (centres undefined)	none
CC(NC(=O)c1ccc(NC2=NC3CS(=O)(=O)CC3S2)cc1)c1ccccc1 (centres undefined)	CHRM4 antagonist 94
CN(C)C(=O)c1cccc(-c2cnc3cccnn23)c1	none
COc1ccc(Cl)cc1N1CC(c2nc3ccccc3[nH]2)CC1=O (centres undefined)	none

High-throughput results deposited in PubChem BioAssay by The Scripps Research Institute Molecular Screening Center.
